For 37 variants, yeast fitness results are on record in the RNAGym collection of RNA variant scans (doi:10.1126/science.aae0568).

Fewer inactive variants are shown than the library holds.

Sequences and labels used below:
B1: tRNA (parent)
chain: GUUCCGUUGGCGUAAUGGUAACGCGUCUCCCUCCUAAGGAGAAGACUGCGGGUUCGAGUCCCGUACGGAACG

The variants in the series derive from B1. The experiment in a line: yeast fitness relative to wild type (ratio to wild type); higher = fitter; tRNA-Arg(CCU), competitive growth, 37 C, YPD. In short, it runs like this:
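Variants of the tRNA-Arg(CCU) gene were chemically synthesised with a 3% per-site mutation rate across 69 sites and placed at the native genomic locus in Saccharomyces cerevisiae. Six parallel replicates of the pooled strains were competed in YPD at 37°C for 24 hours, and gene amplicons from the start and end populations were read by 100-nucleotide paired-end sequencing. Darwinian fitness relative to wild type was derived from changes in genotype frequencies. Genotypes required ≥ 100 starting reads, and estimates < 0.5 were set to 0.5.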
On to GUUCCGUAGGCAUAAUGGUAACGCGUCUCCCUCCUAAGGAGAAAACUGCGGGUUCGAGUUCCGUACCGAACG [U8A G12A G44A C60U G67C], for which the yeast fitness is ≤ 0.5.

For the variant GUUCCGUAGGCGUAAUGCUAACGCCUCUCCCUCCUAAGGAGAAGACUGCGGGUUCGAGUCCCGUACGGAACG [U8A G18C G25C], the yeast fitness was ≤ 0.5.

With GUUCCGUAGGCGUAAUGGUAACGCAUCUCCCUCCUAAGGCGAAGAUUGCGGGUUCGAGUCCCGUACGGAACG [U8A G25A A40C C46U], the yeast fitness is 0.598.

On to GUUCCGUAGGCGUAAUGCUAACGAGUCUCCCCCCUAAGGAGAAGACUGCGGGUUCGAGUCCCGCGCGGAACG [U8A G18C C24A U32C U64C A65G], for which the yeast fitness was ≤ 0.5.

Turning to GUUCCGUAGGCGUAAUGAUAACGCGUCUCACACCGAAGGAGAAGACUGCGGGUUCGAGUCCCGUCCGGAACG [U8A G18A C30A U32A U35G A65C], the yeast fitness was ≤ 0.5.

For GUUCCGUAGGCGUAAUGAUAACGCGUCUCCCCCCUAAGGAGAAGACUGCGGGUUCGAGUCCCGUACGGAACG [U8A G18A U32C], the yeast fitness is ≤ 0.5.

In the case of GUUCCGUAAGCGUAAUGGUAACGCGUCUCCCUCCUAAGGAGAAGACUGCGGGUUCGAGUGCCGUACGGAACG [U8A G9A C60G], the yeast fitness is ≤ 0.5.

Take GUUCCGUAGGCAUAAUGGUAACGCGUCUCCCUCCUAAGGAGAAGACUGCGGGUUCGAGUCCCGUACGGAACG [U8A G12A]: the yeast fitness was determined as 0.824.

In the case of GUUCCGUAGACGUAAUGGUAACGCGGCUCCCUCCUAAGGAGAAGACUGCGGGUUCGAAUCCCGUACGGAACG [U8A G10A U26G G58A], the yeast fitness was ≤ 0.5.

As to GUUCCGUAGGCGUAAUGAUAACGCGUCUCCCUCCUAAGGAGAAGACUGCGGGUUCGAGUCCCGUACGGAACG [U8A G18A], the yeast fitness was 0.578.

In the case of GUUCCGUAAGCGUAAUGGUAACGCGUCUCCCUCCUAUGGAGAAGAUUGCGGGUUCGAGUCUCGUAUGGAACG [U8A G9A A37U C46U C61U C66U], the yeast fitness is ≤ 0.5.

As to GUUCCGUAGCCGUAAUGGUAACGCGUCUCCCUCCUAAGGAGAAGACUGCGGGUUCGAGUCCCGUAUGGAACG [U8A G10C C66U], the yeast fitness was ≤ 0.5.

For GUUCCGUAGGCGUAAUGGUAACCCGUCUCCCUCCUAAGGAGAAGACUGCGGGUUCGAGUCUCGUACGGAACG [U8A G23C C61U], the yeast fitness was determined as 0.575.

On to GUUCCGUAGGCGUAAUGCUAACGAGUCUUCCCCCUAAGGAGAAGACUGCGGGUUCGAGUCCCGUACGGAACG [U8A G18C C24A C29U U32C], for which the yeast fitness was ≤ 0.5.

As to GUUCCGUAGGCGUAAUGGUAACGCGUCUCUCUCCUAAGGAGAAGACUGCGGGUUCGCGUCCCGUACGGAACG [U8A C30U A57C], the yeast fitness was ≤ 0.5.

Regarding GUUCCGUAGGCGUAAUAGUAAUGUGUCCCCCUCCUAAGGAGAAGACUGCGGGUGCGCGUCCUGUACGGAACG [U8A G17A C22U C24U U28C U54G A57C C62U], the yeast fitness was ≤ 0.5.

Turning to GUUCCGUAGGCAUAAUGGUAAAGCGUCUCCGUCCUAAGGAGAAGACUGCGGGUUCGAAUCACGUACGGAACG [U8A G12A C22A C31G G58A C61A], the yeast fitness was ≤ 0.5.

GUUCCGUAGGCGUAAUGGUAACGCGUCUCCCUCCUAAGGAGAAGAAUGCGGGUUCGAGUCCCGUACGCAACG [U8A C46A G68C]: the yeast fitness was ≤ 0.5.

Consider GUUCCGUAGGCGUAAUGGUAACGCGUCUCCCUCCUAAGGAGAAGACUGCGGGUUCGAGUCACGUACCGAACG [U8A C61A G67C], for which the yeast fitness was determined as 0.561.

For GUUCCGUAGGCGUAAUGGUAACGCGUCUCCCUCGUAAGGAGAAGACUGCGGGUUCGAGUCCCGUACGGAACG [U8A C34G], the yeast fitness is ≤ 0.5.

Turning to GUUCCGUAGGCGUAAUAGUAACGUGUCUCCCUCCUAAGGAGAAGACUGCGGGUUCGAGUCCCGUACGGAACG [U8A G17A C24U], the yeast fitness turned out to be 0.95.

With GUUCCGUAGGCGUAAUGCUAACGCCUCUCCCUCCUAAGGAGAAGACUGCGGGUUCGUGUUACGUACGGAACG [U8A G18C G25C A57U C60U C61A], the yeast fitness was ≤ 0.5.

GUUCCGUAGGCGUAAUGGUAACACGUCUCCCUCCUAAGGAGAAGACUGCGGGUUCGAGUCCCGUACGGAACG [U8A G23A]: the yeast fitness turned out to be 0.597.

With GUUCCGUAGGCGUAAUGGUAACGCGUCUCCUUCCUAAGGAGAAGACUGCGGGUUCGAGUACGGUACGGACCG [U8A C31U C60A C62G A70C], the yeast fitness is ≤ 0.5.

GUUCCGUAGGCGUAAUGCUAACGCGUUUCCCUCCUAAGGAGAAGACUGCGGGUUCGAGUCCCGUCCGGAACG [U8A G18C C27U A65C]: the yeast fitness was ≤ 0.5.

On to GUUCCGUAGGCGUAAUGGUAACGCGUCUCCGUCCUAAGGAGCAGACUGCGGGUUUGAGUCCCGUACGAAACG [U8A C31G A42C C55U G68A], for which the yeast fitness was ≤ 0.5.

Take GUUCCGUAGGCCUAAUGGUAACGCGUCUCCCUCCUAAGGAGAAGACAGCGGGUUCGAGUCCUGUACGGAACG [U8A G12C U47A C62U]: the yeast fitness is 0.545.

On to GUUCCGUAGGCGUAAUGGUAACCCGUCUCCCUCCUAAGGAGAAGACUGCGCGUUCGAGUCCGGUACGGAACG [U8A G23C G51C C62G], for which the yeast fitness is 0.727.

On to GUUCCGUAGGCGUAAUGGUAACGCGUCUCCCUUCUAAGGAGAAGACUGCGGGUUCGAGUCCCGUACAGAACG [U8A C33U G67A], for which the yeast fitness was ≤ 0.5.

As for GUUCCGUAGGCGUAAUGGUAACGCGUCUCCAUCCUAAGGAGAAGACUGCGGGUUCGAGUCCCGUACGGAACG [U8A C31A], the yeast fitness amounted to 0.605.

Consider GUUCCGUAGGCGUAAUGGUAACGCGUCUCCCUCCUAAGGAGAAGACUGCGGGUUCGAGUCCUGUACGGAACG [U8A C62U], for which the yeast fitness amounted to 0.7.

In the case of GUUCCGUAGACGUAAUGGUAACGCGUCUCCCUCCUAAGGAGAAGACUGCGGGUUCGAGUCCCGUACUGAACG [U8A G10A G67U], the yeast fitness was ≤ 0.5.

With GUUCCGUAAGCGUAAUGGUAACGCGUCUCCCUCCUAAGGAGAAGACUGCGGGUUCGAGUCCCGUACAGAACG [U8A G9A G67A], the yeast fitness came out at 0.553.

With GUUCCGUAGGCGUAAUGAUAACGCGUCUCCCUCUUAAGGAGCAGACUGCGGGUUCGAGUCCCGUACGGAACG [U8A G18A C34U A42C], the yeast fitness is ≤ 0.5.

In the case of GUUCCGUAGGCGUAAUGGUAACGCGUCUCCGUCCUAAGGAGAAGAUUGCGGGUUCGAGUACCGUACGGAACG [U8A C31G C46U C60A], the yeast fitness is ≤ 0.5.

Consider GUUCCGUAGGCGUAAUGGUAACGCGUCUCCCUCCUAAGGAGAAGAUUGCGGGUUCGCGUCCCGUACGGAACG [U8A C46U A57C], for which the yeast fitness amounted to 0.635.

Regarding GUUCCGUAGCCGUAAUGGUUACGCGUCUCCCUCCUAAGGAUAAGACUGCGGGUUCGAGUCCUGUACGCAACG [U8A G10C A20U G41U C62U G68C], the yeast fitness was determined as 0.799.
